Assay [1] relates to CB1R and CB2R. The experiment in a line: Competition for [3H]CP55940 binding in HEK293 cell membranes. The following applies: HEK293 cell membranes without heterologous CB1R/CB2R. Also on record: species or system human.
Assay [2] relates to AI-sensitive GPCRs. The experiment in a line: Competition for [3H]WIN55212-2 binding in HEK293 cell membranes. Also noted: species or system human. An outline of the steps: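 P2 membrane fractions were prepared from independent HEK293 cultures, which lack CB1R and CB2R. Membranes were incubated with [³H]WIN55212-2 and increasing concentrations of test compound, and specific binding was measured by filtration. Nonspecific binding was defined with 1 μM unlabelled WIN55212-2.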

Assay [3] concerns mouse CB2R. The following applies: cited from earlier work.
Assay [4] concerns the target human CB1R (Homo sapiens, UniProt P21554). The experiment in a line: CB1R internalization in HEK293 cells stably expressing HA-tagged CB1R. In kind it is cell-based. The following applies: AI compounds tested at 3 μM. A digest of the protocol: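 Human CB1R carrying an HA tag was expressed in cultured HEK293 cells. Test compound was applied at 3 μM, with CP55940 at 1 μM as the positive control. Internalization was read as % of vehicle control. Data are mean ± SEM of 3–5 independent experiments, compared by one-way ANOVA with Bonferroni post-test.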

Assay [5] concerns the target human CB2R (Homo sapiens, UniProt P34972). Kind of assay: CB2R internalization in HEK293 cells stably expressing HA-tagged CB2R. In kind it is cell-based. The following applies: AI compounds tested at 3 μM. A digest of the protocol: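 HA-tagged human CB2R was expressed heterologously in cultured HEK293 cells. Test compound was given at 3 μM, with or without the CB2R antagonist AM630 at 1 μM; CP55940 at 1 μM served as the positive control. Internalization was expressed as % of vehicle control. Mean ± SEM of 3–5 independent experiments; one-way ANOVA with Bonferroni post-test.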

Assay [6] concerns AI-sensitive GPCRs. The experiment in a line: [35S]GTPγS binding in HEK293 cell membranes. It counts as biochemical, human. Particulars: for [35S]GTPγS response after pertussis toxin: PTX 100 ng/ml pretreatment of HEK293 cells for 20 h.
[7] abbreviates: read-out: KiHigh (AIHigh binding sites), high affinity site.

“Also recorded” adds a separate entry of the source. Read-outs that look alike come from different tables or passages of the source.

human CB2R, sequence (P34972 whole entry): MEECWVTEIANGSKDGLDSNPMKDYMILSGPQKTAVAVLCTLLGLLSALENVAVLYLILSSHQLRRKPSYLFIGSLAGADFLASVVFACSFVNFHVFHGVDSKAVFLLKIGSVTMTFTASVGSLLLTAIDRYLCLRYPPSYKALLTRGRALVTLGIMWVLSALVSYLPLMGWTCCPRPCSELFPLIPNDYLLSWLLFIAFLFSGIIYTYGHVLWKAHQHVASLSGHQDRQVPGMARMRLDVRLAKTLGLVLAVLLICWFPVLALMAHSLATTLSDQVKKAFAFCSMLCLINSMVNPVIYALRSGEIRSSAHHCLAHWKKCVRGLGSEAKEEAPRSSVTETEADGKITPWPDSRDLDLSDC
human CB1R, sequence (P21554 whole entry): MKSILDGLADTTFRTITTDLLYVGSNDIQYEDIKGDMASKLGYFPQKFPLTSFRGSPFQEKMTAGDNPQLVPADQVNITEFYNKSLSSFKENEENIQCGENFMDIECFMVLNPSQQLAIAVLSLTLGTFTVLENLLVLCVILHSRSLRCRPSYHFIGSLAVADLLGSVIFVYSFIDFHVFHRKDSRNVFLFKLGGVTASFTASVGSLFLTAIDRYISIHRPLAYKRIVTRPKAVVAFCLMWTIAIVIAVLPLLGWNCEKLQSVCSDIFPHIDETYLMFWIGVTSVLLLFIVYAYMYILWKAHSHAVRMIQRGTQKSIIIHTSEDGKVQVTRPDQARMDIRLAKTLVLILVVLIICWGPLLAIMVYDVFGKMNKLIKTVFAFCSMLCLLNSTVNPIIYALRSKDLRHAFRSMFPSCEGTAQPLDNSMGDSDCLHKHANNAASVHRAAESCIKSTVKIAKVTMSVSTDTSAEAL

Take `Cc1c(C(=O)NN2CCCCC2)nn(-c2ccc(Cl)cc2Cl)c1-c1ccc(Cl)cc1` [SR141617]: in assay [1], the “competition for [3H]CP55940 binding (in words)” value is listed as “failed to compete”.
Consider `Cc1ccc(C(=O)c2c3n(c4ccccc24)CCCC3)c2ccccc12` [Compound 4], for which, in assay [2], the “manner of competition for [3H]WIN55212-2 binding (biphasic / monophasic)” value (from here on “manner of competition … (biphasic / monophasic)”) is given as “biphasic”. Also, the “activation of mouse CB2R measured by receptor internalization” value (from here on “activation of mouse CB2R measured”) in assay [3] is given as “do not activate”. In addition, in assay [4], the “CB1R internalization (in words)” value is reported as “retained significant activity; also recorded: stimulate significant CB1R internalization”. In addition, the “CB2R internalization (in words)” value in assay [5] is “stimulated significant CB2R internalization; also recorded: activate”.
For the compound `Cc1ccc(C(=O)c2c(C)n(CCN3CCOCC3)c3cc(Cl)cc(Cl)c23)c2ccccc12` [Compound 11], in assay [2], the “competition for [3H]WIN55212-2 binding (in words)” value was “inactive”. The “binding at 1 μM” value in assay [2] (at 1 μM) was “no measurable binding”.
Turning to `CC1=C(CCN2CCOCC2)c2ccccc2/C1=C\c1cccc2ccccc12` [Compound 33, reference compound], the “competition for [3H]WIN55212-2 binding (in words)” value in assay [2] is given as “compete”. For the same compound, the “stimulation of [35S]GTPγS binding (in words)” value (“stimulation” below) in assay [6] is on record as “stimulated”.
Turning to `CCn1c(C)c(C(=O)c2ccc(C)c3ccccc23)c2ccccc21` [JWH-451, reference compound], the “manner of competition … (biphasic / monophasic)” value in assay [2] is “biphasic”. Further, the Ki in assay [2] (setting [7]) was found to be 1.5 nM. Besides, in assay [3], the “activation of mouse CB2R measured” value was “do not activate”. Further, in assay [6], the “stimulation” value is reported as “increases” and the “[35S]GTPγS response after pertussis toxin” value is on record as “significantly reduced”. In assay [6] (SR141617 (1 μM) and SR144528 (1 μM)), the “[35S]GTPγS response in presence of CB1R and CB2R antagonists” value is “insensitive; also recorded: not affected”. In addition, the “CB1R internalization (in words)” value in assay [4] was “inactive”. The “CB2R internalization (in words)” value in assay [5] is reported as “stimulated significant CB2R internalization; also recorded: activate”.
As to `CC1=C(CCN2CCOCC2)c2ccccc2/C1=C/c1cccc2ccccc12` [Compound 34, reference compound], the “competition for [3H]WIN55212-2 binding (in words)” value in assay [2] was “does not compete; also recorded: no significant competition”.
As to `Cc1ccc(C(=O)c2c(C)n(CCN3CCOCC3)c3ncccc23)c2ccccc12` [Compound 12], in assay [2], the “enhanced activity at AIHigh versus AILow” value is ~ 1000 fold and the “manner of competition … (biphasic / monophasic)” value was “biphasic”. Moreover, the Ki in assay [2] (setting [7]) turned out to be 0.4 nM. Moreover, the “activation of mouse CB2R measured” value in assay [3] is listed as “do not activate”. Also, in assay [6], the “stimulation” value is recorded as “increase” and the “[35S]GTPγS response after pertussis toxin” value is recorded as “pertussis toxin-sensitive”. For the same compound, the “CB1R internalization (in words)” value in assay [4] is listed as “retained significant activity; also recorded: stimulate significant CB1R internalization”. Moreover, the “CB2R internalization (in words)” value in assay [5] is “stimulated significant CB2R internalization; also recorded: activate”.
As to `CCn1c(C)c(C(=O)c2ccc(OC)cc2)c2ccccc21` [Compound 14], the “competition for [3H]WIN55212-2 binding (in words)” value in assay [2] is “inactive”.
Still for that read-out and setting: with `C1=C(CCN2CCOCC2)c2ccccc2/C1=C/c1cccc2ccccc12` [Compound 32, reference compound] the entry was “weakly competes”.
On the same count and under the same terms, with `Cc1c(C(=O)c2cccc3ccccc23)c2cccc3c2n1[C@H](CN1CCOCC1)CO3` [WIN55212–3, reference compound] the entry was “absence of competition”.
For `COc1ccc2c(C(=O)c3ccc(C)c4ccccc34)c(C)n(CCN3CCOCC3)c2c1` [Compound 8], the “stimulation” value in assay [6] was “increase”.
Consider `Cc1c(C(=O)c2cccc3ccccc23)c2cccc3c2n1[C@@H](CN1CCOCC1)CO3` [WIN55212-2, reference compound], for which, in assay [2], the “manner of competition … (biphasic / monophasic)” value was “biphasic”. The Ki in assay [2] (read-out: KiHigh, high affinity site of biphasic competition curve) came out at 0.043 nM; in assay [2] (read-out: KiLow, low affinity site of biphasic competition curve), 7.2 nM.
`Cc1ccc(C(=O)c2c(C)n(C)c3ccccc23)c2ccccc12` [JWH-450, reference compound]: the “manner of competition … (biphasic / monophasic)” value in assay [2] is reported as “biphasic”.
Regarding `Cc1ccc(C(=O)c2c(C)n(CCN3CCOCC3)c3ccccc23)c2ccccc12` [Compound 2], in assay [2], the “manner of competition … (biphasic / monophasic)” value is “biphasic”. Moreover, the Ki in assay [2] (setting [7]) came out at 0.8 nM. For the same compound, the “activation of mouse CB2R measured” value in assay [3] is listed as “do not activate”. For the same compound, the “CB1R internalization (in words)” value in assay [4] is on record as “retained significant activity; also recorded: stimulate significant CB1R internalization”. Besides, the “CB2R internalization (in words)” value in assay [5] is on record as “stimulated significant CB2R internalization; also recorded: activate”.
Consider `C1=C(CCN2CCOCC2)c2ccccc2/C1=C\c1cccc2ccccc12` [Compound 31, reference compound], for which, in assay [2], the “competition for [3H]WIN55212-2 binding (in words)” value is recorded as “compete”. The “stimulation” value in assay [6] is recorded as “stimulated”.
Consider `Cc1ccc(C(=O)c2c(C)n(CCN3CCOCC3)c3cc(Cl)ccc23)c2ccccc12` [Compound 10], for which the “KiLow (AILow binding sites)” value in assay [2] (low affinity site) is “undetectable”. For the same compound, in assay [6], the “stimulation” value is given as “increase” and the “[35S]GTPγS response after pertussis toxin” value is reported as “pertussis toxin-sensitive”.
As for `Cc1ccc(C(=O)c2c(C)n(CCN3CCOCC3)c3cnccc23)c2ccccc12` [Compound 13], in assay [2], the “manner of competition … (biphasic / monophasic)” value is recorded as “biphasic”. Further, the Ki in assay [2] (setting [7]) is 5.8 nM.
As for `COc1ccc2c(c1)c(C(=O)c1ccc(C)c3ccccc13)c(C)n2CCN1CCOCC1` [Compound 7], the “competition for [3H]WIN55212-2 binding (in words)” value in assay [2] was “inactive; also recorded: loss of binding”.
As to `Cc1ccc(C(=O)c2c(C)n(CCN3CCOCC3)c3ccc(Cl)cc23)c2ccccc12` [Compound 9], in assay [2], the “manner of competition … (biphasic / monophasic)” value was “biphasic”. For the same compound, the Ki in assay [2] (setting [7]) came out at 10 nM; in assay [2] (read-out: KiLow (AILow binding sites), low affinity site), 2300 nM.
With `Cc1ccc(C(=O)c2c(C)n(CC(F)(F)F)c3ccccc23)c2ccccc12` [Compound 5], the “activation of mouse CB2R measured” value in assay [3] is on record as “do not activate”. Moreover, the “CB1R internalization (in words)” value in assay [4] was “inactive”. In assay [5], the “CB2R internalization (in words)” value was “stimulated significant CB2R internalization; also recorded: activate”.
As to SR144528, the “competition for [3H]CP55940 binding (in words)” value in assay [1] is recorded as “failed to compete”.
For the compound `Cc1c(C(=O)c2cccc3ccccc23)c2ccccc2n1C` [JWH-042, reference compound], in assay [2], the “manner of competition … (biphasic / monophasic)” value is listed as “biphasic”.
In the case of `CCCCCCC(C)(C)c1ccc([C@@H]2C[C@H](O)CC[C@H]2CCCO)c(O)c1` [CP55940], in assay [1], the “competition for [3H]CP55940 binding (in words)” value was “failed to compete”.
